From ChEMBL document CHEMBL3774328, “Optimization by Molecular Fine Tuning of Dihydro-β-agarofuran Sesquiterpenoids as Reversers of P-Glycoprotein-Mediated Multidrug Resistance” (J Med Chem, 2016)

Columns and labels:
[1] = biological target: T1, ATP-dependent translocase ABCB1 (Homo sapiens, UniProt P08183); experiment: Inhibition of human MDR1 expressed in mouse NIH/3T3 cells assessed as daunomycin retention at 10 uM incubated for 30 mins by flow cytometry; type: cell-based; design: scale not given: the % may be the effect or the level left; settings: nih3t3, 0.5 h
T1 sequence (P08183 whole entry): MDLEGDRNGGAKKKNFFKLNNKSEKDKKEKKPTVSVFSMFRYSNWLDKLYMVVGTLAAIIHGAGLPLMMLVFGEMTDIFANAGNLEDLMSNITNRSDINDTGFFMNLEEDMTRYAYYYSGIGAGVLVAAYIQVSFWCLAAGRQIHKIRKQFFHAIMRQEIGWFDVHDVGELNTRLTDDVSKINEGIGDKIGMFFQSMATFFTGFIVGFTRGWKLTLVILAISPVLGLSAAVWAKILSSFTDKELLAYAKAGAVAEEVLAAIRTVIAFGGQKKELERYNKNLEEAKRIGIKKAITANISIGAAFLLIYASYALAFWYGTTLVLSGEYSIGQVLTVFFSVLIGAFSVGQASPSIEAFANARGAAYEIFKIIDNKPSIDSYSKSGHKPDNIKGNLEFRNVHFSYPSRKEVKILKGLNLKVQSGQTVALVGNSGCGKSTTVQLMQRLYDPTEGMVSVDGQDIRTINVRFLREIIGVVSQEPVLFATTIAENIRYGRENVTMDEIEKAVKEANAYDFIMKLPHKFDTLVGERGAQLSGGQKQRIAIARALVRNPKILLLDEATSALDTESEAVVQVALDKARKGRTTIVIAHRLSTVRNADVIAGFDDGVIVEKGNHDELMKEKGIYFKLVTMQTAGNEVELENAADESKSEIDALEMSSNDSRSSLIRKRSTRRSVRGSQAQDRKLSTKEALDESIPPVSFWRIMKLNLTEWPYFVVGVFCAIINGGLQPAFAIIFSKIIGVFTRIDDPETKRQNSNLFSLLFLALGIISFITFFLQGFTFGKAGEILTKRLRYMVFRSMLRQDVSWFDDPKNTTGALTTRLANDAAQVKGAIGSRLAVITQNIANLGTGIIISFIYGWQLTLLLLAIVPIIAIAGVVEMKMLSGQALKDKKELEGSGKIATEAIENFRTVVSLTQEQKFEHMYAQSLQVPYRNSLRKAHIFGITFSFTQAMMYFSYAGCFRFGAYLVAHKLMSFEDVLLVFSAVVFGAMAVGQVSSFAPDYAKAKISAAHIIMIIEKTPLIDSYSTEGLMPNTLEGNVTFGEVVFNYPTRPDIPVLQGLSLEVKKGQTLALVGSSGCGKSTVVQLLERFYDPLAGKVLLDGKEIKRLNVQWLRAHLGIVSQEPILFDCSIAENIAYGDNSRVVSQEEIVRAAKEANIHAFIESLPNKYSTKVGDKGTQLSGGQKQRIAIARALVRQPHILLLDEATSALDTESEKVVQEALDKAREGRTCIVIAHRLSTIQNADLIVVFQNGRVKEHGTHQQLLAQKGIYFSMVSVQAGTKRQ
Summary of the method: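 DNM retention by flow cytometry. MDR1-G185 NIH-3T3 cells in log phase were seeded 24 h before at 10^5 cells/well. They were incubated 30 min at 37 °C in DMEM + 10% iFBS with DNM (2 μM), with or without compound (10 μM). Cells were then washed twice in ice-cold PBS, trypsinized and read immediately for single-cell fluorescence.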

[2] = biological target: T1, ATP-dependent translocase ABCB1; experiment: Inhibition of human MDR1 expressed in mouse NIH/3T3 cells assessed as inhibition of daunomycin efflux incubated for 30 mins by flow cytometry; type: cell-based, NIH3T3
Summary of the method: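 Ki for DNM efflux. MDR1-G185 NIH-3T3 cells were incubated 30 min at 37 °C with DNM (2 μM) and varying compound concentrations, then read by flow cytometry. Fluorescence was converted to % P-gp inhibition, normalized to cells treated with 5 mM sodium orthovanadate (100%). Ki was fitted from I = (Imax × S)/(Ki + S). Mean ± SD of three independent experiments in triplicate.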

[3] = Intrinsic cytotoxicity against mouse NIH/3T3 cells transfected with human MDR1 by MTT assay; type: ADME, cell-based, NIH3T3
Summary of the method: (§1)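 Intrinsic cytotoxicity was measured by MTT in parental NIH-3T3 and MDR1-G185 cells. CC50 came from a four-parameter logistic fit. The top tested concentration was 60 μM, limited by DMSO toxicity, and growth at 60 μM is given as % of untreated control. Mean ± SD of three independent experiments in duplicate.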

[4] = Intrinsic cytotoxicity against mouse NIH/3T3 cells by MTT assay; type: cell-based, NIH3T3; summary of the method: as §1
[5] = biological target: T1, ATP-dependent translocase ABCB1; experiment: Inhibition of human MDR1 expressed in mouse NIH/3T3 cells assessed as reduction in daunomycin IC50 at 1 uM by MTT assay; type: cell-based; settings: nih3t3, 1 µM
Summary of the method: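 Parental NIH-3T3 and MDR1-G185 cells were grown in DMEM with 10% iFBS. They were exposed to increasing DNM or VLB (up to 500 ng/mL) with or without compound at fixed 1, 3 or 10 μM. Growth was read by MTT, and IC50 came from a four-parameter logistic fit. Mean ± SD of two independent experiments in triplicate.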

[6] = biological target: T1, ATP-dependent translocase ABCB1; experiment: Inhibition of human MDR1 expressed in mouse NIH/3T3 cells assessed as reduction in daunomycin IC50 at 3 uM by MTT assay; type: cell-based; settings: nih3t3, 3 µM
Summary of the method: (§2)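 Parental NIH-3T3 and MDR1-G185 cells were grown in DMEM with 10% iFBS. They were exposed to increasing DNM or VLB (up to 500 ng/mL) with or without compound at fixed 1, 3 or 10 μM. Growth was read by MTT, and IC50 came from a four-parameter logistic fit. Reversal index = IC50 without compound / IC50 with compound in MDR1 cells. Mean ± SD of two independent experiments in triplicate.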

[7] = biological target: T1, ATP-dependent translocase ABCB1; experiment: Inhibition of human MDR1 expressed in mouse NIH/3T3 cells assessed as reduction in daunomycin IC50 at 10 uM by MTT assay; type: cell-based; settings: nih3t3, 10 µM; summary of the method: as §2
[8] = biological target: T1, ATP-dependent translocase ABCB1; experiment: Inhibition of human MDR1 expressed in mouse NIH/3T3 cells assessed as reduction in vinblastine IC50 at 1 uM by MTT assay; type: cell-based; settings: nih3t3, 1 µM; summary of the method: as §2
[9] = biological target: T1, ATP-dependent translocase ABCB1; experiment: Inhibition of human MDR1 expressed in mouse NIH/3T3 cells assessed as reduction in vinblastine IC50 at 3 uM by MTT assay; type: cell-based; settings: nih3t3, 3 µM; summary of the method: as §2
[10] = biological target: T1, ATP-dependent translocase ABCB1; experiment: Inhibition of human MDR1 expressed in mouse NIH/3T3 cells assessed as reduction in vinblastine IC50 at 10 uM by MTT assay; type: cell-based; settings: nih3t3, 10 µM; summary of the method: as §2
[11] = Intrinsic cytotoxicity against mouse NIH/3T3 cells assessed as cell growth at 60 uM by MTT assay; type: cell-based, NIH3T3; settings: read-out: Activity; summary of the method: as §1
[12] = biological target: T1, ATP-dependent translocase ABCB1; experiment: Potency index, ratio of vinblastine reversal index to compound reversal index for human MDR1 expressed in mouse NIH/3T3 cells at 3 uM; type: cell-based; settings: nih/3t3, 3 µM
[13] = biological target: T1, ATP-dependent translocase ABCB1; experiment: Potency index, ratio of daunomycin reversal index to compound reversal index for human MDR1 expressed in mouse NIH/3T3 cells at 1 uM; type: cell-based; settings: nih/3t3, 1 µM
Summary of the method: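 Each RI comes from the MTT dose-response of DNM or VLB (up to 500 ng/mL), with or without modulator.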

[14] = Intrinsic cytotoxicity against mouse NIH/3T3 cells transfected with human MDR1 assessed as cell growth at 60 uM by MTT assay; type: ADME, cell-based, NIH3T3; settings: read-out: Activity; summary of the method: as §1

SMILES	Activity [1]	Ki [2]	CC50 [3]	CC50 [4]	fold change (FC) [5]	fold change (FC) [6]	fold change (FC) [7]	fold change (FC) [8]	fold change (FC) [9]	fold change (FC) [10]	viability at 60 µM [11]	Ratio [12]	Ratio [13]	viability at 60 µM [14]
C=C1CC[C@H](OC(C)=O)[C@@]2(C)[C@@H](OC(=O)c3ccccc3)[C@@H](OC(=O)/C=C/c3ccccc3)[C@@H]3[C@@H](O)[C@]12OC3(C)C	66%	–	–	–	–	–	–	–	–	–	–	–	–	–
CC(=O)O[C@H]1CC[C@](C)(O)[C@]23OC(C)(C)[C@H]([C@H](OC(=O)/C=C/c4ccccc4)[C@H](OC(=O)c4ccccc4)[C@]12C)[C@H]3O	83%	0.28 µM	25.5 µM	26.1 µM	5.6	9.1	15.1	23.7	30.3	86.6	–	–	–	–
CC(=O)O[C@H]1CC[C@](C)(OC(C)=O)[C@]23OC(C)(C)[C@H]([C@H](OC(=O)/C=C/c4ccccc4)[C@H](OC(=O)c4ccccc4)[C@]12C)[C@H]3OC(C)=O	85%	0.52 µM	51.6 µM	> 60 µM	6.9	10.3	15.2	21.2	58.2	91.7	68.1%	2	–	–
CC(=O)O[C@H]1CC[C@](C)(O)[C@]23OC(C)(C)[C@H]([C@H](OC(=O)/C=C/c4ccccc4)[C@H](OC(=O)c4ccccc4)[C@]12C)[C@H]3OC(=O)CCl	83%	1.52 µM	5.3 µM	7.4 µM	–	–	–	–	–	–	–	–	–	–
CC(=O)O[C@H]1CC[C@](C)(OC(=O)CNCC(C)C)[C@]23OC(C)(C)[C@H]([C@H](OC(=O)/C=C/c4ccccc4)[C@H](OC(=O)c4ccccc4)[C@]12C)[C@H]3OC(C)=O	–	0.63 µM	34.6 µM	37.3 µM	10	15.1	22.2	20.6	49.1	82.9	–	–	3	–
CC(=O)O[C@H]1CC[C@](C)(O)[C@]23OC(C)(C)[C@H]([C@H](OC(=O)/C=C/c4ccccc4)[C@H](OC(=O)c4ccccc4)[C@]12C)[C@H]3OC(=O)N(C)C	–	1.21 µM	24 µM	56.3 µM	11.8	13.9	16.3	11.2	37.7	90.2	–	–	3	–
CC(=O)O[C@H]1CC[C@]2(C)O[C@@H]3[C@H]4[C@H](OC(=O)/C=C/c5ccccc5)[C@H](OC(=O)c5ccccc5)[C@@]1(C)[C@]32OC4(C)C	–	0.5 µM	27.9 µM	29.4 µM	5.9	8.7	15.6	15.2	75.8	125.2	–	2	–	–
COc1ccc(CCN(C)CCCC(C#N)(c2ccc(OC)c(OC)c2)C(C)C)cc1OC (stereo unspecified)	–	–	> 60 µM	–	–	6.2	10.8	8.7	27.8	129.9	–	–	–	76.9%
CC(=O)O[C@H]1CC[C@](C)(O)[C@]23OC(C)(C)[C@H]([C@H](OC(=O)/C=C\c4ccccc4)[C@H](OC(=O)c4ccccc4)[C@]12C)[C@H]3OC(=O)c1cnccn1	–	0.42 µM	31.2 µM	> 60 µM	3.2	5.2	9	5.2	18.7	39.6	68.3%	–	–	–
CC(=O)O[C@H]1CC[C@](C)(O)[C@]23OC(C)(C)[C@H]([C@H](OC(=O)/C=C/c4ccccc4)[C@H](OC(=O)c4ccccc4)[C@]12C)[C@H]3OS(C)(=O)=O	83%	0.6 µM	31.7 µM	> 60 µM	7	11.1	16.3	18.5	86.6	149.2	69.1%	2	–	–
CC(=O)O[C@H]1CC[C@](C)(O)[C@]23OC(C)(C)[C@H]([C@H](OC(=O)/C=C/c4ccccc4)[C@H](OC(=O)c4ccccc4)[C@]12C)[C@H]3OC(C)=O	83%	0.29 µM	18.3 µM	26.3 µM	–	–	–	–	–	–	–	–	–	–
C=C1CC[C@H](OC(C)=O)[C@@]2(C)[C@@H](OC(=O)c3ccccc3)[C@@H](OC(=O)/C=C/c3ccccc3)[C@@H]3[C@@H](OS(C)(=O)=O)[C@]12OC3(C)C	66%	–	–	–	–	–	–	–	–	–	–	–	–	–
CC(=O)O[C@H]1CC[C@](C)(O)[C@]23OC(C)(C)[C@H]([C@H](OC(=O)/C=C/c4ccccc4)[C@H](OC(=O)c4ccccc4)[C@]12C)[C@H]3OC(=O)c1cccnc1	–	0.13 µM	32.6 µM	> 60 µM	11.8	14.7	16.1	17.4	56	113.5	67.7%	2	3	–
C=C1CC[C@H](OC(C)=O)[C@@]2(C)[C@@H](OC(=O)c3ccccc3)[C@@H](OC(=O)/C=C/c3ccccc3)[C@@H]3[C@@H](OC(=O)CCl)[C@]12OC3(C)C	66%	–	–	–	–	–	–	–	–	–	–	–	–	–
CCC(=O)O[C@@H]1[C@H]2[C@H](OC(=O)/C=C/c3ccccc3)[C@H](OC(=O)c3ccccc3)[C@]3(C)[C@@H](OC(C)=O)CC[C@](C)(O)[C@@]13OC2(C)C	–	0.54 µM	24.9 µM	> 60 µM	10.8	11.5	12.4	19.1	69	110.9	68.6%	2	3	–
